Non-standard residues stand in square brackets, D forms with d. Residues, ends and D or L forms follow the SMILES beside them. *: point of attachment. Phe(4-F) = N[C@@H](Cc1ccc(F)cc1)C(=O)O; Cbz = O=C(OCc1ccccc1)*
Tests used:
[1] = PAMPA passive membrane permeability; type: in vitro ADME; conditions: for passive membrane permeability, in words: 10 µM, 13 h incubation, triplicate
MeV‐F [2] = conditions: cited from earlier work; for IC50: reported value
Vero/SLAM cells = experiment: CCK-8 cytotoxicity assay; type: cell-based; conditions: CCK-8 assay, 100 µM, 24 h; result in words
[3] = test system: EGFP‐recombinant MeV (MeV‐EGFP); experiment: Viral entry inhibition assay; type: cell-based, measles virus; conditions: ratio of IC50 values in the viral entry inhibition assay
Summary of the method: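 Vero/hSLAM cells were infected with EGFP‑recombinant MeV in the presence of test compound for 1 h. Virus medium was removed and cells were kept 48 h in medium containing 100 µM of the parent fusion‑inhibitor peptide. Fluorescent infected cells were counted to give IC50, in triplicate. The ratio is taken against the parent peptide's IC50, measured under the same conditions.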

MeV‐F [4] = biological target: T1, MeV‐F (Measles virus, UniProt Q786F3); experiment: Cell-to-cell fusion assay; type: cell-based; conditions: 0.5 µM peptide, triplicate (Figure S2)
T1 sequence (Q786F3 113-550 limits assumed): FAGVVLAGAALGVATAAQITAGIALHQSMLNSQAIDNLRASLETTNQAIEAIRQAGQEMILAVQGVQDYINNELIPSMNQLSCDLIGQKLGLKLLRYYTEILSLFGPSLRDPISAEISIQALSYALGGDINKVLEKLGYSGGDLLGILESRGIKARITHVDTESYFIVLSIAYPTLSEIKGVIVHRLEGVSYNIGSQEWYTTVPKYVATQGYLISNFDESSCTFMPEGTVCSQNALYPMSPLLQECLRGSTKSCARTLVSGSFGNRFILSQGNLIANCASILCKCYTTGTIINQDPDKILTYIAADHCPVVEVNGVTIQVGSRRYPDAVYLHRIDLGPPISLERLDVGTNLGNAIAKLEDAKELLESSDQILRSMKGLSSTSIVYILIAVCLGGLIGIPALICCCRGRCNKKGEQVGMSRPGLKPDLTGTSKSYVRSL
T1 sequence (Q786F3 24-112 limits assumed): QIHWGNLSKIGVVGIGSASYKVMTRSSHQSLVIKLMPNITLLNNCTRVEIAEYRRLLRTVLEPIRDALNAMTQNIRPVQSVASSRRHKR
Summary of the method: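 Vero cells stably expressing human SLAM were transfected with plasmids encoding MeV‑F, MeV‑H and EGFP, then incubated with test compound for 24 h. Syncytium formation was judged by EGFP fluorescence imaging. Controls were cells without peptide and cells transfected with EGFP plasmid alone. Run in triplicate.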

[5] = test system: fusion protein of canine distemper virus; conditions: cited from earlier work

SMILES | passive membrane permeability, in words [1] | IC50 (MeV‐F [2]) | cytotoxicity to Vero/SLAM cells (Vero/SLAM cells) | Papp at 13 h, 10 µM [1] | inhibitory activity compared to the original FIP (MeV‐F [2]; authors' previous study) | enhancement in inhibitory activity compared to FIP [3] | inhibition of syncytia formation, comparison of the two compounds (MeV‐F [4]) | inhibition of canine distemper virus fusion protein [5]
N=C(N)NCCC[C@@H](NC(=O)[C@H](Cc1ccccc1)NC(=O)[C@@H](Cc1ccccc1)NC(=O)OCc1ccccc1)C(N)=O [FIP‐G3r‐NH2] (Cbz-[dF]-Phe-[dR]-NH2) | did not passively permeate the lipid membrane | 210 nM | did not exhibit cytotoxicity | – | – | – | – | –
NC(=O)CNC(=O)[C@H](Cc1ccccc1)NC(=O)[C@@H](Cc1ccccc1)NC(=O)OCc1ccccc1 [FIP‐NH2] (Cbz-[dF]-Phe-Gly-NH2) | – | – | – | 1.2 ± 0.2 ×10⁻⁶ cm/s | slight improvement in inhibitory activity | – | – | –
NC(=O)CNC(=O)[C@H](Cc1ccc(F)cc1)NC(=O)[C@@H](Cc1ccccc1)NC(=O)OCc1ccccc1 [FIP‐F2pF‐NH2] (Cbz-[dF]-[Phe(4-F)]-Gly-NH2) | – | – | did not exhibit cytotoxicity | 1.4 ± 0.1 ×10⁻⁶ cm/s | – | 23 fold | stronger inhibitor than FIP‐ZoF‐NH2 | –
O=C(O)CNC(=O)[C@H](Cc1ccccc1)NC(=O)[C@@H](Cc1ccccc1)NC(=O)OCc1ccccc1 [FIP] (Cbz-[dF]-Phe-Gly-OH) | negligible level of permeability | 1300 nM | did not exhibit cytotoxicity | – | – | – | – | does not inhibit

From article PMC12444810 (Chemmedchem, 2025)
